From ChEMBL document CHEMBL3875148, “Synthesis and biological evaluation of novel alkyl diamine linked bivalent β-carbolines as angiogenesis inhibitors” (Eur J Med Chem, 2016)
The source made the active and inactive calls. The rule behind the calls is not given here.

How the values were obtained:
[1] = Antiproliferative activity against human EAhy926 cells measured after 48 hrs by MTT assay; type: functional, cell-based; details: EA.hy 926, 48 h
[2] = Aqueous solubility of the compound; type: physicochemical
[3] = test system: EA.hy 926; experiment: Antimigratory activity against human EAhy926 cells assessed as inhibition of VEGF-induced cell migration incubated for 24 hrs by wound healing assay; type: functional, cell-based
Summary of the method: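 Wound-healing scratch assay in EA.HY926 endothelial cells with VEGF stimulation. Compound tested across 0.3 to 30, with Endostar as positive control. Migration was compared against untreated cells.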

[4] = species: Gallus gallus; experiment: Antiangiogenic activity against 5-day-old chicken egg chorioallantoic membrane at 0.3 to 30 uM/disc incubated for 48 hrs by microscopic analysis; type: functional, tissue-based
[5] = test system: EA.hy 926; experiment: Antiangiogenic activity against human EAhy926 cells assessed as inhibition of VEGF-induced capillary-like tube formation measured after 24 hrs by phase contrast microscopic analysis; type: functional, cell-based
Summary of the method: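 EA.HY926 cells were plated on Matrigel-coated wells and treated for 24 h at 0.3–30. Capillary-like tubules with multicentric junctions were scored by imaging against compound-free controls.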

Structure (SMILES) | IC50 [1] [µM] | other results
Fc1ccc(Cn2c3ccccc3c3ccnc(CNCCCCNCc4nccc5c6ccccc6n(Cc6ccc(F)cc6)c45)c32)cc1 | 4.96 | 
c1ccc2c(c1)[nH]c1c(CNCCCCCNCc3nccc4c3[nH]c3ccccc34)nccc12 | 14.5 | 
CCn1c2ccccc2c2ccnc(CNCCCNCc3nccc4c5ccccc5n(CC)c34)c21 | 7.77 | 
c1ccc(Cn2c3ccccc3c3ccnc(CNCCCNCc4nccc5c6ccccc6n(Cc6ccccc6)c45)c32)cc1 | 8.89 | 
CC(C)Cn1c2ccccc2c2ccnc(CNCCCCNCc3nccc4c5ccccc5n(CC(C)C)c34)c21 | 8.06 | 
COc1ccc(/C=C\c2cc(OC)c(OC)c(OC)c2)cc1OP(=O)(O)O [FOSBRETABULIN] | 6.4 | 
CCCCn1c2ccccc2c2ccnc(CNCCCCCCNCc3nccc4c5ccccc5n(CCCC)c34)c21 | 2.92 | 
CCCCCCn1c2ccccc2c2ccnc(CNCCCCCCNCc3nccc4c5ccccc5n(CCCCCC)c34)c21 | 8.2 | 
Clc1cccc(Cn2c3ccccc3c3ccnc(CNCCCCCNCc4nccc5c6ccccc6n(Cc6cccc(Cl)c6)c45)c32)c1 | 4.69 | 
c1ccc(Cn2c3ccccc3c3ccnc(CNCCCCCCNCc4nccc5c6ccccc6n(Cc6ccccc6)c45)c32)cc1 | 3.81 | 
c1ccc(CCCn2c3ccccc3c3ccnc(CNCCCNCc4nccc5c6ccccc6n(CCCc6ccccc6)c45)c32)cc1 | 9.35 | 
CCCCCCn1c2ccccc2c2ccnc(CNCCCCCNCc3nccc4c5ccccc5n(CCCCCC)c34)c21 | 5.16 | 
CCn1c2ccccc2c2ccnc(CNCCCCNCc3nccc4c5ccccc5n(CC)c34)c21 | 5.36 | 
CCCCn1c2ccccc2c2ccnc(CNCCCCNCc3nccc4c5ccccc5n(CCCC)c34)c21 | 4.37 | 
Cn1c2ccccc2c2ccnc(CNCCCCNCc3nccc4c5ccccc5n(C)c34)c21 | 17 | 
CCCCCCn1c2ccccc2c2ccnc(CNCCCCNCc3nccc4c5ccccc5n(CCCCCC)c34)c21 | 8.93 | 
Cn1c2ccccc2c2ccnc(CNCCCCCCNCc3nccc4c5ccccc5n(C)c34)c21 | 11.5 | 
Cl.c1ccc2c(c1)[nH]c1c(CNCCCCNCc3nccc4c3[nH]c3ccccc34)nccc12 | 25.8 | solubility [2]: > 10000 µg/mL
c1ccc(CCCn2c3ccccc3c3ccnc(CNCCCCCNCc4nccc5c6ccccc6n(CCCc6ccccc6)c45)c32)cc1 | 2.76 | 
CCCCCCn1c2ccccc2c2ccnc(CNCCCNCc3nccc4c5ccccc5n(CCCCCC)c34)c21 | 9.23 | 
CCCCn1c2ccccc2c2ccnc(CNCCCNCc3nccc4c5ccccc5n(CCCC)c34)c21 | 8.39 | 
CC(C)Cn1c2ccccc2c2ccnc(CNCCCCCCNCc3nccc4c5ccccc5n(CC(C)C)c34)c21 | 5.55 | 
Fc1ccc(Cn2c3ccccc3c3ccnc(CNCCCNCc4nccc5c6ccccc6n(Cc6ccc(F)cc6)c45)c32)cc1 | 8.87 | 
CCCCCCCCn1c2ccccc2c2ccnc(CNCCCCCNCc3nccc4c5ccccc5n(CCCCCCCC)c34)c21 | 8 | 
c1ccc(CCCn2c3ccccc3c3ccnc(CNCCCCNCc4nccc5c6ccccc6n(CCCc6ccccc6)c45)c32)cc1 | 4.78 | 
CCCCCCCCn1c2ccccc2c2ccnc(CNCCCCNCc3nccc4c5ccccc5n(CCCCCCCC)c34)c21 | 9.33 | 
CC(C)n1c2ccccc2c2ccnc(CNCCCCCCNCc3nccc4c5ccccc5n(C(C)C)c34)c21 | 8.56 | 
c1ccc(CCCn2c3ccccc3c3ccnc(CNCCCCCCNCc4nccc5c6ccccc6n(CCCc6ccccc6)c45)c32)cc1 | 3.22 | 
CCCCn1c2ccccc2c2ccnc(CNCCCCCNCc3nccc4c5ccccc5n(CCCC)c34)c21 | 2.16 | inhibition [3]: Dose-dependent effect; Activity [4]: Active; inhibition [5]: Dose-dependent effect
